Converted amounts (≈) assume the structure as drawn.
Assays:
Staphylococcus aureus [1] = experiment: Antibacterial activity against chloramphenicol, tetracycline-resistant Staphylococcus aureus COL-S carrying SSpbpD/mecI-mecR1 plasmid; type: functional
Summary of the method: (§1)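 Oxacillin MIC by population analysis: overnight-culture aliquots plated on tryptic soy agar with increasing oxacillin concentrations. CFU counted after 72 h at 30°C.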

Staphylococcus aureus [2] = experiment: Antibacterial activity against tetracycline-resistant Staphylococcus aureus COL-S carrying SAmecA plasmid; type: functional; summary of the method: as §1
Staphylococcus aureus [3] = experiment: Antibacterial activity against chloramphenicol, tetracycline-resistant Staphylococcus aureus COL-S carrying SAmecA/mecI-mecR1 plasmid; type: functional; summary of the method: as §1
Staphylococcus aureus [4] = experiment: Antibacterial activity against chloramphenicol-susceptible and oxacillin, erythromycin, tetracycline-resistant Staphylococcus aureus COL
Staphylococcus aureus [5] = experiment: Antibacterial activity against tetracycline-resistant Staphylococcus aureus COL-S carrying SSpbpD plasmid; type: functional; summary of the method: as §1
Staphylococcus aureus [6] = experiment: Antibacterial activity against oxacillin, chloramphenicol, erythromycin-susceptible and tetracycline-resistant Staphylococcus aureus COL-S with SCCmec excised; type: functional; summary of the method: as §1
Staphylococcus aureus [7] = experiment: Antibacterial activity against chloramphenicol-resistant Staphylococcus aureus COL carrying mecI-mecR1 plasmid; type: functional; summary of the method: as §1

Structure (SMILES)	MIC (Staphylococcus aureus [1])	MIC (Staphylococcus aureus [2])	MIC (Staphylococcus aureus [3])	MIC (Staphylococcus aureus [4])	MIC (Staphylococcus aureus [5])	MIC (Staphylococcus aureus [6])	MIC (Staphylococcus aureus [7])
Cc1onc(-c2ccccc2)c1C(=O)N[C@@H]1C(=O)N2[C@@H]1SC(C)(C)[C@@H]2C(=O)O [OXACILLIN]	0.4 µg/mL (≈ 0.996 µM)	400 µg/mL (≈ 996 µM)	0.8 µg/mL (≈ 1.99 µM)	800 µg/mL (≈ 1990 µM)	400 µg/mL (≈ 996 µM)	0.8 µg/mL (≈ 1.99 µM)	0.4 µg/mL (≈ 0.996 µM)
CC1=C(C(=O)O)N2C(=O)[C@@H](NC(=O)[C@H](N)C3=CCC=CC3)[C@H]2SC1 [CEPHRADINE]	3 µg/mL (≈ 8.59 µM)	400 µg/mL (≈ 1140 µM)	12 µg/mL (≈ 34.3 µM)	400 µg/mL (≈ 1140 µM)	100 µg/mL (≈ 286 µM)	6 µg/mL (≈ 17.2 µM)	6 µg/mL (≈ 17.2 µM)
N[C@@H]1CONC1=O [CYCLOSERINE]		8 µg/mL (≈ 78.4 µM)		1 µg/mL (≈ 9.79 µM)	0.75 µg/mL (≈ 7.35 µM)		
CO/N=C(\C(=O)N[C@@H]1C(=O)N2C(C(=O)O)=C(COC(C)=O)CS[C@H]12)c1csc(N)n1 [CEFOTAXIME]	6 µg/mL (≈ 13.2 µM)	800 µg/mL (≈ 1760 µM)	6 µg/mL (≈ 13.2 µM)	800 µg/mL (≈ 1760 µM)	200 µg/mL (≈ 439 µM)	0.8 µg/mL (≈ 1.76 µM)	6 µg/mL (≈ 13.2 µM)
CO[C@@]1(NC(=O)Cc2cccs2)C(=O)N2C(C(=O)O)=C(COC(N)=O)CS[C@@H]21 [CEFOXITIN]	1.5 µg/mL (≈ 3.51 µM)	400 µg/mL (≈ 936 µM)	6 µg/mL (≈ 14 µM)	800 µg/mL (≈ 1870 µM)	200 µg/mL (≈ 468 µM)	3 µg/mL (≈ 7.02 µM)	3 µg/mL (≈ 7.02 µM)
CO/N=C(\C(=O)N[C@@H]1C(=O)N2C(C(=O)O)=CCS[C@H]12)c1csc(N)n1 [CEFTIZOXIME]	12 µg/mL (≈ 31.3 µM)	800 µg/mL (≈ 2090 µM)	3 µg/mL (≈ 7.82 µM)	800 µg/mL (≈ 2090 µM)	400 µg/mL (≈ 1040 µM)	0.8 µg/mL (≈ 2.09 µM)	3 µg/mL (≈ 7.82 µM)

Source: ChEMBL document CHEMBL1629602, “Reconstruction of the phenotypes of methicillin-resistant Staphylococcus aureus by replacement of the staphylococcal cassette chromosome mec with a plasmid-borne copy of Staphylococcus sciuri pbpD gene” (2009)
